Source: PubChem BioAssay (NMMLSC)
MEKK3 PB1 HTS: raises or lowers MEK5 binding to the human MEKK3 PB1 domain; AID 1529; binding response (% of control), % at 10 µM; 1.4% of 290,000 active; bead-based flow cytometry, Alexa488-MEK5 binding to MEKK3; actives lie on both sides; 0 = blocked by unlabeled MEK5, 100 = vehicle;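 active means binding response more than 3 SD above or below the average of its plate-row segment, actives on both sides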;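 further: Alexa488 bead fluorescence after subtracting the streptavidin-only scavenger bead signal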
ABCB1 block: blocks JC-1 efflux by human ABCB1 transporter; CCRF-Adr cells, flow cytometry; P08183; inhibition, % at 6.6 µM; 0.067% of 190,000 active; AID 1326; in the data active means inhibition above about 40%;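 further: 0% = vehicle and 100% = reference inhibitor; higher value means more JC-1 retained so stronger ABCB1 efflux block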
MEKK2mut PB1 HTS: signal of MEK5 binding to mutant human MEKK2 PB1 domain; bead flow cytometry, Alexa488-MEK5 binding to MEKK2 mutant; percent response, % at 10 µM; 0.35% of 290,000 active; AID 1530; in the data active means percent response above about 24%, passing the limit was not always enough
ABCG2 block: inhibitors of human ABCG2 transporter, ABCB1 counter-screen; Q9UNQ0; IgMXP3 cells, JC-1 efflux, flow cytometry; inhibition, % at 6.6 µM; 0.1% of 190,000 active;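 active means inhibition above 80%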;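 further: 0% = DMSO and 100% = nicardipine control wells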
Target sequence (Q9UNQ0 whole entry, looked up): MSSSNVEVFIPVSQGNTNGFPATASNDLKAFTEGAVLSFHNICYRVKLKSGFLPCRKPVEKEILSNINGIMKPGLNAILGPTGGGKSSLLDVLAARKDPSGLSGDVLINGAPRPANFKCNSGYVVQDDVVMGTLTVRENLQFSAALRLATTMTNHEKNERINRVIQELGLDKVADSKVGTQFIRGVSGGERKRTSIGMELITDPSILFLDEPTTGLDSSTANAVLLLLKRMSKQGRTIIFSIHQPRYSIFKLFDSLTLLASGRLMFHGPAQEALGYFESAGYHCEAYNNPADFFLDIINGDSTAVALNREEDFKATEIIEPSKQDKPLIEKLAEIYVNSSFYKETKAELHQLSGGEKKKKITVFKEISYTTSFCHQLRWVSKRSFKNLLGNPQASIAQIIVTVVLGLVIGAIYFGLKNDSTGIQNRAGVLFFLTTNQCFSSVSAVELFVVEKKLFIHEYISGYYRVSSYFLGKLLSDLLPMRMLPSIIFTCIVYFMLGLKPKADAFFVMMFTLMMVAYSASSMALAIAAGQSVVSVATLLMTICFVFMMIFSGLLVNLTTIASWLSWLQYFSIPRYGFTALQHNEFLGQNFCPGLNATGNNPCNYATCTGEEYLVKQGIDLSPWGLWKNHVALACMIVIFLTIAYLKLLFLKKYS
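System: two drug-resistant human cell lines, ABCG2 and ABCB1; controls: nicardipine high and DMSO low controls; times: 10 min exposure at 25 °C with rotation, no wash; detection: flow cytometry of retained JC-1 fluorescence; read-out basis: percent efflux inhibition, scaled nicardipine 100% to DMSO 0%; doses: one concentration, 6.6 µM final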
MEKK2 WT-MEK5: raises or lowers MEK5 binding to wildtype human MEKK2 PB1 domain | bead flow cytometry, Alexa488-MEK5 binding to MEKK2 WT; actives lie on both sides | AID 1531 | binding response (% of control), % at 10 µM | 1.1% of 290,000 active; in the data active means binding response below about 67% or above about 130%
MEKK2wt confirm: raises or lowers MEK5 binding to wildtype human MEKK2, retest. shares compounds with MEKK3 PB1 HTS. bead flow cytometry, Alexa488-MEK5 binding to MEKK2 WT; actives lie on both sides. binding response (% of control), % at 10 µM. 2.4% of 5,900 active. AID 1892; in the data active means binding response below about 16% or above about 210%; inactive means in between
MEKK2mut-MEK5: signal of MEK5 binding to mutant human MEKK2, retest; shares compounds with MEKK3 PB1 HTS; bead flow cytometry, Alexa488-MEK5 binding to MEKK2 mutant; percent response, % at 10 µM; 2% of 5,900 active; AID 1893; in the data active means percent response mostly above about 71%, no sharp cut-off; inactive means mostly below about 38%;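 further: higher means compound restores mutant binding toward wildtype level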
MEKK3 confirm: MEKK3-MEK5 PB1 inhibition, single concentration confirmation | shares compounds with MEKK3 PB1 HTS | bead flow cytometry, Alexa488-MEK5 binding to MEKK3; active compounds read low | binding response (% of control), % at 10 µM | 1.8% of 5,900 active | AID 1894;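 active means binding response below 72% of control, or above a set upper limit, though filed actives all read lower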;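 further: 100% = DMSO only wells and 0% = binding blocked by excess unlabeled MEK5; lower values mean stronger disruption of MEK5 binding to MEKK3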
* marks the source's active call; other numbers are inactive results; · = not tested or not shown; [ ] = remark or other dose. Sampled rows, rich in hits. Any-hit rate of the full collection: about 2.3%.

SMILES	MEKK3 PB1 HTS	ABCB1 block	MEKK2mut PB1 HTS	ABCG2 block	MEKK2 WT-MEK5	MEKK2wt confirm	MEKK2mut-MEK5	MEKK3 confirm
Oc1ccc(/C=C/c2ccc3ccccc3n2)cc1	100	1	-6	10	97	·	·	·
CCN(Cc1ccncc1)C(=O)CCc1nnc(CCc2ccccc2OC)o1	70*[inhibitor]	1	-8	2	80	99	-6	101
CCc1cccc(C)c1NC(=O)CSc1nnc(C)o1	104	·	4	·	109	·	·	·
CC1CCc2c(sc3[nH]c(=S)n(C)c(=O)c23)C1 (configuration not stated)	99	·	3	·	107	·	·	·
COC(=O)c1cc(OC)c(OC)cc1NC(=S)N1CCN(c2ccccc2)CC1	1.0*[inhibitor]	2	-21	7	2.0*[inhibitor]	102	-2	103
CCc1nc2ccccc2c(C(=O)OCC(=O)NC(=O)c2cccn2C)c1C	67*[inhibitor]	·	-18	·	72	101	3	105
CC(=O)Oc1ccc(C(=O)[C@H]2[C@H]3C(=O)N(c4cccc5ccccc45)C(=O)[C@H]3[C@@H]3C=CC=NN32)cc1	179*	-1	0	0	101	101	2	103
CN(C)CCOc1ccc(C(C)(C)c2ccccc2)cc1	107	1	13	1	110	·	·	·
CC(=O)Nc1cccc(NC(=O)C2CC(=O)N(CCc3ccc(F)cc3)C2)c1 (configuration not stated)	103	·	4	·	101	·	·	·
O=C(NCCCN1CCOCC1)c1cc2c([nH]c3ccccc32)c(-c2cccc(Br)c2)n1	112	·	31*	·	161*	177	36	110
COc1ccc(C(=O)NC(=S)Nc2ccc3[nH]c(=O)[nH]c3c2)c(OC)c1	99	·	0	·	98	·	·	·
C(#Cc1ccccc1)C[N+]1(CC#Cc2cccc3ccccc23)CCOCC1	103	0	1	-1	154*	145	24	104
C/C=C/c1ccc(OCC(O)CNCC(c2ccc(OC)cc2)N(C)C)c(OC)c1 (configuration not stated)	111	·	19	·	146*	120	7	101
O=C1CC(N(CCc2ccccc2)C(=S)Nc2ccccc2)C(=O)N1c1ccc(Br)cc1 (configuration not stated)	102	-1	16	0	149*	140	16	107
COc1ccc(C2CC2/C(C)=N/OC(=O)C2CC2)cc1 (configuration not stated)	60	0	-12	1	65	·	·	·
O=C(CSc1ccc(Cl)cc1)NC1CCCC1	98	1	-3	2	95	·	·	·
CC(=O)Nc1ccc(-c2sc(Nc3cccc4ccccc34)n[n+]2-c2ccccc2)cc1	104	·	10	·	159*	136	15	107
O=C(N/N=C/c1ccccc1F)NC1CCCCC1	140*	2	1	38	105	69	-17	68*
CCn1cc(C(=O)O)c(=O)c2cc(F)c(N3CCN(C(=S)NC(=O)c4ccc(OC)cc4)CC3)cc21	104	·	4	·	105	·	·	·
CC1(C)CC(NC(=O)c2ccc(Cl)c(Cl)c2)CC(C)(C)N1	104	·	1	·	114	·	·	·
CC(=O)N1CCN(Cc2nc3cc([N+](=O)[O-])ccc3n2C)CC1	96	·	-2	·	100	·	·	·
Cn1cc(CN2CCCC(CO)(Cc3cccc(Cl)c3)C2)cn1 (configuration not stated)	103	0	7	3	112	·	·	·
COc1ccc(Cl)cc1N/C(N)=N/c1nc(CSc2ccc(C)cc2)cc(=O)[nH]1	104	0	2	5	103	·	·	·
CCc1ccc(NC(=O)CS(=O)CC(=O)Nc2ccc(N3CCOCC3)cc2)cc1 (configuration not stated)	102	·	1	·	98	·	·	·
Cc1cc(C)c(-n2c(SCC(=O)N3CCOCC3)n[nH]c2=O)c(C)c1	99	·	-3	·	99	·	·	·
Cc1ccc(F)c(NC(=O)c2c(-c3ccccc3)noc2C)c1	101	·	6	·	105	·	·	·
